Compound activity: PubChem, several laboratories
Calb biofilm kill = mixtures killing C. albicans biofilm. 120,000 tested, 0.02% active. inhibition, % at 7.6 µM. C. albicans biofilm persisters + clotrimazole, fluorescence viability; primary screen in compound mixtures of four per well;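 also: compounds exposed to preformed 24 h biofilms for 48 h; 0% = untreated biofilm control and 100% = clotrimazole plus chlorhexidine kill blank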
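Test system: C. albicans biofilms. Buffer or medium: RPMI/MOPS medium, pH 7.0. Timing: 48 h compound exposure at 37 °C. Technique: Alamar Blue fluorescence. Evaluation: percent inhibition of biofilm viability.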
Mcl1-Bid inh = Mcl-1/Bid interaction inhibition | TR-FRET Mcl-1/Bid-Dy647 peptide binding, 1536-well | inhibition, % at 21.7 µM | 220,000 tested, 0.97% active;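 active = compounds that cut the binding signal by more than half at the single screening dose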;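 also: His-tagged Mcl-1 with europium anti-His antibody binding Bid BH3 peptide; 0% = Mcl-1 plus peptide wells and 100% = peptide-only wells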
Target sequence (Q07820 whole entry, looked up): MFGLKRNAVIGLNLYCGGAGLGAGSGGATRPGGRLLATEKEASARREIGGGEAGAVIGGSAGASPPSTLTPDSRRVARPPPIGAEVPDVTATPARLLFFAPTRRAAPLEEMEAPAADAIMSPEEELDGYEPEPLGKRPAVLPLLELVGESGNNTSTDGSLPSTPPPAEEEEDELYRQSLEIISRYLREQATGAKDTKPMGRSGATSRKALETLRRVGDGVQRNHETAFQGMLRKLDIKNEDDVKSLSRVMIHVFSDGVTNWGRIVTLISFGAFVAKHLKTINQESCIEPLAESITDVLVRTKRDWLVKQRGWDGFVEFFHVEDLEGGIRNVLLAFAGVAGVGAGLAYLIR
Mcl1-Noxa inh = Mcl-1/Noxa interaction inhibition; AID 1022; 220,000 tested, 1.5% active; Q07820; TR-FRET Mcl-1/Noxa peptide binding, 2 h; inhibition, % at 21.7 µM;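 active = compounds that cut the protein-peptide binding signal by more than 50% relative to plate controls in a single-dose test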;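 also: His-tagged Mcl-1 with rhodamine Noxa BH3 peptide and terbium anti-His antibody; 0% = Mcl-1 plus Noxa peptide wells and 100% = peptide-only wells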
Mcl-1 Bim block = human Bim-Mcl-1 interaction inhibition; inhibition, % at 10 µM; Q07820; Bead-based flow cytometry, Bim peptide-Mcl-1 binding; 190,000 tested, 0.1% active; in the data active = inhibition above about 40%;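 also: 0% = no compound tracer wells and 100% = peptide blocker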
14-3-3 Bad inh = disrupts binding of bovine 14-3-3 zeta to phospho-Bad peptide | inhibition, % at 21.7 µM | 220,000 tested, 0.71% active | TR-FRET 14-3-3zeta/Dy647-pBad peptide displacement, 1 h | P63103;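 active = inhibition above about 70%, limit read from the data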;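 also: 0% = full 14-3-3 plus peptide FRET controls and 100% = background without 14-3-3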
Target sequence (P63103 whole entry, looked up): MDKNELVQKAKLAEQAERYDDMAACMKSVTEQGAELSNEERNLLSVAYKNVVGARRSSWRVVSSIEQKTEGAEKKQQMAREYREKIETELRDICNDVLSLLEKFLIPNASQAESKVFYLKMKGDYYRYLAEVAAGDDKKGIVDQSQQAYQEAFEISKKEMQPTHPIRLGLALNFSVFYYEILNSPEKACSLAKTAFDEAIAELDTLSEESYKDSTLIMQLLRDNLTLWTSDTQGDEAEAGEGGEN
Hck Nef HTS = inhibitors of human Hck kinase activated by Nef; inhibition, % at 20 µM; P08631; 220,000 tested, 0.68% active; Recombinant Hck-YEEI plus Nef, Z-Lyte FRET kinase assay;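 active = Hck-Nef kinase inhibition above about 50%, limit read from the data; inactive = inhibition below that limit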;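 also: 0% = DMSO with Hck plus Nef and 100% = Hck alone without Nef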
* marks the source's active call; other numbers are inactive results; . = no result given; [ ] = remark or other dose. Hits are enriched below; roughly 3.2% of the tested compounds scored in any of these assays.

SMILES	Calb biofilm kill	Mcl1-Bid inh	Mcl1-Noxa inh	Mcl-1 Bim block	14-3-3 Bad inh	Hck Nef HTS
Cc1ccc(-n2nc(C)cc2N)c(C)c1	15	-59	20	0	-7	-14
CN(C)Cc1nc2ccccc2c(=O)n1Cc1nc(-c2cccc([N+](=O)[O-])c2)cs1	14	-1	19	1	98*	18
COc1ccc(C(c2nnnn2C2CCCC2)N2CCN(c3ccccc3)CC2)cc1 (stereo not drawn)	11	-18	-9	-2	-1	-13
C=CCn1c(SCC(=O)Nc2ccc(-c3nc4ccc(C)cc4s3)cc2)nnc1-c1ccncc1	5	-20	63*	-11	32	9
COc1ccc2nc(COC(=O)c3ccco3)c(C(C)=O)[n+]([O-])c2c1	.	-22	5	3	86*[fluorescence artefact?]	6
COc1ccc(CCN2C(=O)CC(C(N)=O)SC2=Nc2ccc(F)cc2)cc1OC (stereo not drawn)	8	-31	-6	-2	4	16
COCCN1C=C(C(=O)OC)C(c2cc(Br)c(OC)c(OC)c2)C(C(=O)OC)=C1	.	-19	28	3	7	68*
O=C(N/N=C/c1ccc(-c2ccccc2C(=O)O)o1)c1cccs1	11	0	79*	2	16	12
COCCOC(=O)c1[nH]c2c(c1C)C(=O)CC(c1ccccc1)C2 (stereo not drawn)	.	-10	-4	3	-5	-8
C=C(C)Cn1c(Sc2nnc(C)s2)nc2c1c(=O)[nH]c(=O)n2C	.	89*	-17	0	-9	0
CC(C)c1ccc(NS(=O)(=O)c2ccc3[nH]cc(C(=O)N4CCC(C(N)=O)CC4)c(=O)c3c2)cc1	.	59*	6	-3	96*[fluorescence artefact?]	0
CC(=O)Nc1sc(-c2ccccc2)nc1-c1ccccc1	14	2	20	-1	-6	27
CSc1nc(SCC(=O)O)c2sc3nc(-c4ccccc4)c4c(c3c2n1)CCC4	15	90*	-77	.	87*	-52
CC(C#N)(Nc1ccc(Cl)cc1)c1cccnc1 (stereo not drawn)	21	-12	10	-3	12	1
OCC1(Cc2cccc(F)c2)CCN(Cc2ccc3cccc(F)c3n2)CC1	4	-17	8	-3	21	18
COc1ccc(NS(=O)(=O)c2cn(C)c(=O)n(C)c2=O)cc1	13	-14	-37	.	1	27
CC(=O)Nc1ccc(C2=NNC(=NCC3CCCO3)SC2)cc1 (stereo not drawn)	19	3	61*	1	-18	-1
COc1ccccc1COCC(O)CNCC1(N2CCCCC2)CCCCC1 (stereo not drawn)	.	62*	12	-2	62	-2
Cc1ccc(OCC(=O)NNc2c3ccccc3nc3ccccc23)cc1	15	62*	51*	1	17	12
O=C(O)CSc1nnc(-c2ccc(S(=O)(=O)N3CCCC3)cc2)n1Cc1ccco1	.	-29	-28	0	85*	0
Cc1cccc(-n2c(C)cc(/C=C3/C(=N)N4C(c5ccccc5)=CSC4=NC3=O)c2C)c1	10	-12	13	21	-6	3
CCOC(=O)c1ccc(NC(=O)Cn2ccc([N+](=O)[O-])n2)cc1	21	-13	4	-2	5	-1
CC(C)(C)NC(=O)c1ccc(C(=O)NC(C)(C)C)cc1	17	9	10	.	3	5
CN1CCN(C(=O)/C=C\C(=O)O)CC1	19	-17	23	-2	1	0
CCCCc1cc(=O)oc2cc(OCC(=O)N(CC)CC)c(Cl)cc12	.	2	2	-3	11	3
SMILES	Calb biofilm kill	Mcl1-Bid inh	Mcl1-Noxa inh	Mcl-1 Bim block	14-3-3 Bad inh	Hck Nef HTS
Cc1ccc(NC(=O)CSc2nc3ccccc3c(=O)n2CCCN2CCCCC2)cc1Cl	16	-2	-12	41*	-4	18
COCC(=O)Nc1ccc(S(=O)(=O)Nc2ccccn2)cc1	13	-24	1	0	-12	23
O=C(O)c1coc2ccccc12	.	-4	14	0	5	3
CN(Cc1ccccc1)C(=O)C1CCCN(Cc2ccc(Cl)cc2)C1 (stereo not drawn)	.	15	11	-1	76*	2
Cn1ncc([N+](=O)[O-])c1C(=O)Nc1ccc(C2CCCCC2)cc1	14	8	9	-1	1	-21
CCN(CC(=O)Nc1ccc(N2CCOCC2)cc1)C(=O)c1ccc(C#N)cc1	-3	-32	2	-1	-3	18
O=C(Cc1ccccc1)NCCc1ccc(Cl)cc1Cl	17	-12	25	-2	-20	1
Cc1cc(Cl)ccc1OCCCC(=O)Nc1cccnc1	.	15	7	0	75*	-1
O=C(N/N=C/c1cccnc1)c1cc2c(ccc3ccccc32)o1	.	55*	49	0	70	3
O=C(O)[C@H](Cc1ccccc1)NC(=O)C(c1ccccc1)(c1ccccc1)c1ccccc1	21	-16	-5	-1	88*	9
CC(=O)N1C(=O)N(C(C)=O)C2C1N(C(C)=O)C(=O)N2C(C)=O (stereo not drawn)	.	-11	9	-3	-3	7
O=C(CSc1ccsc1[N+](=O)[O-])Nc1cccc(F)c1	11	-47	98*	0	51	32
CC(=O)Nc1ccc(S(=O)(=O)Nc2nnc(CC(C)(C)C)s2)cc1	19	0	6	-8	2	21
O=C(Nc1nc(-c2ccco2)c(-c2ccco2)s1)C1CC(=O)N(c2ccc3c(c2)OCCO3)C1 (stereo not drawn)	.	19	75*	5	-11	36
Cc1ccc2cccc(Oc3ncnc4scc(-c5ccccc5)c34)c2n1	6	17	29	1	6	-1
CC(=O)c1ccc(-n2nnnc2SCC(=O)Nc2sc(C)c(C)c2C#N)cc1	17	57*	65*	-1	18	22
Cc1nc2c(C)cccc2cc1C(=O)N/N=C/c1ccc(N(C)C)cc1	.	-26	18	0	-15	1
COc1cc(C(=O)NCC(C)C)cc(OC)c1OC	.	-25	-7	0	21	2
CCN1/C(=C2/OC(=S)N(C)C2=O)Sc2ccccc21	.	-1	5	-2	-8	0
CC1CN(C)C(C)C/C1=N\Oc1ccc([N+](=O)[O-])cc1 (stereo not drawn)	20	8	15	3	18	12
COc1cc2c(C#N)c(N3CCN(C)CC3)nc(N)c2c(N)n1	.	-18	40	0	3	1
COc1ccc(CCC(C)Nc2cccc(F)c2)cc1 (stereo not drawn)	.	3	33	-3	86*	-1
O=C1/C(=C/c2ccc(O)c(O)c2)Oc2cc(O)ccc21	19	-83	75*	.	6	-18
COc1cc(/C=C2/C(C)=C(C#N)c3nc(N)c(C#N)c(C)c32)ccc1OCC(=O)O	15	-69	18	4	-3	28
